According to ChEMBL document CHEMBL3997844, “Synthesis and anti-inflammatory activity of isoquebecol” (Bioorg Med Chem, 2017):

Legend:
[1] = test system: U-937; test: Anti-inflammatory activity in human U937-derived macrophage-like cells assessed as inhibition of LPS-induced IL-6 secretion at 500 uM preincubated for 2 hrs followed by LPS addition measured after 24 hrs by ELISA relative to control; type: functional
[2] = test system: U-937; test: Anti-inflammatory activity in human U937-derived macrophage-like cells assessed as inhibition of LPS-induced IL-6 secretion at 125 uM preincubated for 2 hrs followed by LPS addition measured after 24 hrs by ELISA relative to control; type: functional
[3] = Cytotoxicity against human U937-derived macrophage-like cells assessed as reduction in cell viability after 24 hrs by MTT assay; type: cell-based, U-937; conditions: read-out: MNCC
Summary of the method: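 PMA-differentiated U937 macrophage-like cells (1×10^6 cells/well, RPMI-1% FBS) exposed to 2-fold serial dilutions from 1000 to 7.81 µM for 24 h. Viability read by MTT assay; highest non-cytotoxic concentration recorded.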

[4] = test system: U-937; test: Anti-inflammatory activity in human U937-derived macrophage-like cells assessed as inhibition of LPS-induced IL-6 secretion at 250 uM preincubated for 2 hrs followed by LPS addition measured after 24 hrs by ELISA relative to control; type: functional
[5] = test system: U-937; test: Anti-inflammatory activity in human U937-derived macrophage-like cells assessed as inhibition of LPS-induced IL-6 secretion at 31.25 uM preincubated for 2 hrs followed by LPS addition measured after 24 hrs by ELISA relative to control; type: functional
[6] = test system: U-937; test: Anti-inflammatory activity in human U937-derived macrophage-like cells assessed as inhibition of LPS-induced IL-6 secretion at 62.5 uM preincubated for 2 hrs followed by LPS addition measured after 24 hrs by ELISA relative to control; type: functional
[7] = test system: U-937; test: Anti-inflammatory activity in human U937-derived macrophage-like cells assessed as inhibition of LPS-induced IL-6 secretion preincubated for 2 hrs followed by LPS addition measured after 24 hrs by ELISA; type: functional, cell-based

| SMILES | inhibition at 500 µM [1] [%] | inhibition at 125 µM [2] [%] | MNTC at 24 h [3] [µM] | inhibition at 250 µM [4] [%] | inhibition at 31.25 µM [5] [%] | inhibition at 62.5 µM [6] [%] | inhibition [7] |
| --- | --- | --- | --- | --- | --- | --- | --- |
| COc1ccc(C(=O)CO)cc1O | 92.5 | 0.8 | 500 | 24.1 | – | – | – |
| OCC(c1ccccc1)C(c1ccccc1)c1ccccc1 (centres undefined) | 100 | 100 | 31.2 | 100 | 1.4 | 15.6 | – |
| COc1cc(C(CO)C(c2ccc(O)c(OC)c2)c2ccc(O)c(OC)c2)ccc1O (centres undefined) | 93.8 | 55.3 | 500 | 84.7 | 3.7 | 4.7 | Dose-dependent effect |
| COc1cc(Cc2ccc(O)c(OC)c2)ccc1O | 98.1 | 27.5 | 500 | 90.5 | – | – | – |
| CCOC(=O)C(c1ccccc1)C(c1ccccc1)c1ccccc1 (centres undefined) | 99.8 | 2 | 62.5 | 85.3 | 0.2 | 0.4 | – |
| COc1ccc(C(O)CO)cc1O (centres undefined) | 83.8 | 1.4 | 500 | 20.9 | – | – | – |
| COc1cc(C(O)CO)ccc1O (centres undefined) | 86.8 | 2.1 | 500 | 8 | – | – | – |
| CCOC(=O)Cc1ccc(O)c(OC)c1 | 0.8 | 0.2 | > 1000 | 0.4 | – | – | – |
| COc1ccc(CCO)cc1O | 5.1 | 0.9 | > 1000 | 2.7 | – | – | – |
| CCOC(=O)C(c1ccc(OC)c(O)c1)C(c1ccc(OC)c(O)c1)c1ccc(OC)c(O)c1 (centres undefined) | 100 | 41.3 | 62.5 | 96.8 | 3 | 5.9 | – |
| CCOC(=O)Cc1ccc(OC)c(O)c1 | 8.3 | 0.8 | > 1000 | 3.2 | – | – | – |
| COc1cc(C(=O)CO)ccc1O | 90.1 | 4.9 | 500 | 64.4 | – | – | – |
| COc1ccc(C(CO)C(c2ccc(OC)c(O)c2)c2ccc(OC)c(O)c2)cc1O (centres undefined) | 99.7 | 48.3 | 250 | 96.9 | 34.5 | 43.3 | Dose-dependent effect |
| CCOC(=O)C(=C(c1ccc(OC)c(O)c1)c1ccc(OC)c(O)c1)c1ccc(OC)c(O)c1 | 100 | 97.8 | 62.5 | 100 | 0.8 | 31.2 | – |
| COc1ccc(CC(=O)O)cc1O | 2 | 0.5 | > 1000 | 2.1 | – | – | – |
| COc1cc(CC(=O)O)ccc1O [HOMOVANILLIC ACID] | 0.6 | 0.3 | > 1000 | 0.2 | – | – | – |
| COc1cc(CCO)ccc1O | 1.2 | 1.1 | > 1000 | 0.9 | – | – | – |
| CCOC(=O)C(=C(c1ccccc1)c1ccccc1)c1ccccc1 | 100 | 11 | < 15.6 | 100 | 0.5 | 0.5 | – |
| CCOC(=O)C(=C(c1ccc(O)c(OC)c1)c1ccc(O)c(OC)c1)c1ccc(O)c(OC)c1 | 100 | 99.5 | 62.5 | 100 | 2.5 | 11.2 | – |
| COc1ccc(Cc2ccc(OC)c(O)c2)cc1O | 99.8 | 50.7 | 500 | 92.5 | – | – | – |
| CCOC(=O)C(c1ccc(O)c(OC)c1)C(c1ccc(O)c(OC)c1)c1ccc(O)c(OC)c1 (centres undefined) | 100 | 34.6 | 250 | 91.9 | 4 | 9.4 | – |
